High-throughput results (PubChem BioAssay)
D1 allo mod = D1 CRE-luciferase signal change, two-sided – cell-based, HEK293 D1, dopamine EC30, D1 allosteric modulator project, primary screen. dopamine EC30 potentiation; actives deviate in either direction. D(1A) dopamine receptor (Homo sapiens), P21728. B-score at 10 µM. 5.9% of 58,000 active;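 active = luminescence count or its row- and column-corrected plate score outside the 99.7% band of the plate's sample wells, on either side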
Target sequence (P21728 whole entry, looked up): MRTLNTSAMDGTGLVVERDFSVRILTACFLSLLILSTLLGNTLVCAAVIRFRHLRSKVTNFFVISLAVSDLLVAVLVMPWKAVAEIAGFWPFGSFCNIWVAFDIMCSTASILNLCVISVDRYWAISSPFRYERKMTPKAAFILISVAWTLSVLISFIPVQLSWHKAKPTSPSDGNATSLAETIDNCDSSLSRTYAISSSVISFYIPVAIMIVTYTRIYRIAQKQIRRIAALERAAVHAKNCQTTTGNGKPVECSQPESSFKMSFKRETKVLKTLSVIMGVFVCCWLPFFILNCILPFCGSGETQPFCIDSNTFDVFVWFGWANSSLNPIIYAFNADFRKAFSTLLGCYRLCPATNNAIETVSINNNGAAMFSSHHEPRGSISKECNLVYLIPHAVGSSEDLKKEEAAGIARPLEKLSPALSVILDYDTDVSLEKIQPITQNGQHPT
SF1 activator = activators of human SF-1, primary screen, cell-based, CHO-K1, Gal4-SF-1 LBD, luciferase luminescence; activation, % at 10 µM; Steroidogenic factor 1 (Homo sapiens), Q13285; AID 522, 2006; CHO-K1 Gal4-SF-1 LBD luciferase reporter; % increase over DMSO SF-1-specific signal; 1.9% of 65,000 active;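 active = activation above the mean activation of all tested compounds plus 3 SD, cut at about 50% in these data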
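Test system: CHO-K1 cells co-transfected with Gal4 DBD–human SF-1 LBD, 5xGal4 luciferase reporter. Quantity: 4,000 cells per well. Compound: 10 µM only. Incubation: compound added 1 h post-seeding, 20 h exposure at 37 °C, 5% CO2. Detection: SteadyLite luciferase luminescence. Replication: one test per compound.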
M1 ag = M1 muscarinic receptor agonists, primary screen, CHO-M1 cells, Fluo-4 calcium, agonist mode; Muscarinic acetylcholine receptor M1; Fluo-4 calcium fluorescence; stronger effect = higher value; B-score at 10 µM; 3% of 64,000 active; AID 626, 2007;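 active = fluorescence rise, raw or as B-score row- and column-corrected plate score, outside the 99.7% band of its plate's samples, either direction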
RORA act = activators of orphan receptor RORA, primary screen, cell-based, luminescence | CHO-K1 Gal4-RORA LBD luciferase reporter; percent increase over mock-subtracted basal signal | activation, % at 10 µM | 1.5% of 65,000 active;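 active = activation above the mean of all tested compounds plus 3 SD, cut at about 49% in these data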;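 note: 0% = DMSO-treated RORA cells and 100% = added signal equal to DMSO minus mock-transfected cells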
M1 antagonist = antagonists of rat M1 muscarinic receptor; Muscarinic acetylcholine receptor M1 (Rattus norvegicus), P08482; CHO-M1 cells, Fluo-4 calcium, ACh EC80 antagonist mode; stronger effect = lower value; B-score at 10 µM; 3.4% of 64,000 active; AID 628, 2007;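 active = calcium fluorescence response, raw or row-and-column corrected B-score, differing from the plate sample mean either way at a set confidence level, mostly lower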
Htt clearance = clearance of mutant huntingtin inclusions, primary screen, imaging, HeLa Exon1htt(103Q)mCFP, confocal imaging; aggregate imaging; zero = plate's median compound well; inhibition, % at 1.5 µM; 0.42% of 47,000 active; AID 853, 2007;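 active = inhibition of aggregate fluorescence above about 70%, also judged a hit by eye on the cell image, limit read from the data, passing the limit was not always enough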;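 note: cells exposed to compound for three days before fixation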
M1 antag conf = rat M1 muscarinic receptor antagonists, confirmation, CHO cells, Fluo-4 calcium, duplicate; AID 677, 2007; ACh EC80 antagonism; stronger effect = lower value; calcium response (max-min fluorescence) at 10 µM; 43% of 1,700 active; shares compounds with M1 antagonist;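 active = calcium response below the same-plate mean of wells given acetylcholine alone at its 80%-effect dose, minus 3 SD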;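 note: raw fluorescence intensity difference in arbitrary instrument units and not normalized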
mGluR4 antag = human mGluR4 response to M1 antagonist hits, M1 allosteric modulator project, cell-based, antagonist mode, secondary assay 1; fluorescence response (max-min) at 10 µM; shares compounds with M1 antagonist; 0.9% of 1,700 active; CHO-mGluR4 calcium flux, Fluo-4 fluorescence, glutamate EC80; stronger effect = lower value;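 active = fluorescence response below the plate's average for near-maximal glutamate wells, less 3 SD of those wells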;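 note: raw unnormalized fluorescence span taken in the window right after glutamate addition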
D1 mod confirm = D1 receptor positive allosteric modulators, retest, confirmation, cell-based, HEK293 D1, CRE-luciferase, duplicate. shares compounds with D1 allo mod. dopamine EC30 potentiation; stronger effect = higher value. luminescence at 10 µM. 88% of 2,200 active. AID 642, 2007;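 active = luminescence in either of two replicates above the same-plate mean plus 3 SD of the low-dose dopamine control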
D1 no dopamine = D1 receptor agonism without dopamine, confirmation, mechanism study for D1 allosteric modulator project, cell-based, HEK293 D1, CRE-luciferase, secondary assay 1; shares compounds with D1 allo mod; 0.8% of 1,900 active; luminescence at 10 µM; luminescence, no dopamine; stronger effect = higher value; in the data active = luminescence above about 3900
Isoprot counter = alters isoproterenol CRE-luciferase response in HEK293 cells; 63% of 2,200 active; shares compounds with D1 allo mod; HEK293 D1 CRE-luciferase, isoproterenol EC30 counter-screen; calls only at 10 µM;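 active = luminescence in either replicate above plate mean of wells with a partly effective reference agonist dose plus 3 SD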;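 note: isoproterenol raises cAMP through native beta-adrenoceptor Gs so signal bypasses D1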
An asterisk follows results filed as active; i = inactive; x = not tested or not shown; + = active, no number. The list is not random: actives were taken first. Their share in the collection is about 11%.

SMILES	D1 allo mod	SF1 activator	M1 ag	RORA act	M1 antagonist	Htt clearance	D1 mod confirm	D1 no dopamine	Isoprot counter	others
CN1CCC(N(C)c2ncnc3ccc(Br)cc23)CC1	-4.3*	30	-0.34	8	-0.9*	x	x	x	x	M1 antag conf=516;mGluR4 antag=244
Nc1ccccc1C(=O)OC1CSC1	0.21	30	0.24	1	-6.2*	-52	x	x	x	M1 antag conf=668;mGluR4 antag=241
CN(C)CCc1nn[nH]n1	x	4	-0.16	-22	0.34	3	x	x	x
CCCCc1nc2ccccc2c(=O)n1-c1ccc(O)cc1	3.7*	1	0.75	-3	-0.42	22	8012*	1524	+
Cc1cccc(C)c1NC1=NCCCCS1	-0.22	-30	0.21	10	0.012	-20	x	x	x
COc1ccccc1N1CCN(Cc2ccc(Br)s2)CC1	-0.62	-7	0.0016	3	0.82	x	x	x	x
FC(F)(F)c1ccc2c(c1)ncn2C1CCN(Cc2nnnn2C2CCCCC2)CC1	1.1	-2	-0.13	11	-14*	x	x	x	x	M1 antag conf=515;mGluR4 antag=250
CC(C)c1cccc(C(C)C)c1OCCn1ccnc1	1.6	-13	0.038	-20	-2*	-23	x	x	x	M1 antag conf=416*;mGluR4 antag=238
CC(=NCCN1CCCCC1)c1c(O)n(Cc2ccccc2)c(=O)[nH]c1=O	-0.33	-6	0.14	-14	-2.4*	11	x	x	x	M1 antag conf=562;mGluR4 antag=228
Cc1nc2cc(-c3ccccc3)nn2c(C)c1CCC(=O)N1CCC2(CC1)OCCO2	0.79	-36	-1.2	-42	-0.53	x	x	x	x
CC(=NCCCN1CCCCC1)c1c(O)n(Cc2ccccc2)c(=O)[nH]c1=O	-0.1	-4	-0.84	13	-0.92	-50	x	x	x
OCCN(CC#CC(O)(c1ccccc1)C1CCCC1)CCO (centres undefined)	x	4	0.65	-8	-1.2	15	x	x	x
Cc1nc2c(-c3ccc(F)cc3)c(C)nn2c(C)c1CCC(=O)N1CCC2(CC1)OCCO2	6.1*	6	-0.52	-8	-0.77	x	7792*	1504	+
CC(C)C12CN3CC(C(C)C)(CN(C1)C3c1cccnc1)C2=O (centres undefined)	x	x	x	x	x	-14	x	x	x
Cn1c(O)c(C(=O)c2ccccc2)c(=O)n(C)c1=O	8.4*	7	0.8	-6	-0.94	-23	6612	1668	i
COc1cc(Br)cc(CN2CCN(C)CC2)c1O	-0.99	17	-0.82	8	-3.9*	x	x	x	x	M1 antag conf=378*;mGluR4 antag=278
Cc1nc2ncnn2c(C)c1CCC(=O)N1CCC2(CC1)OCCO2	2.8*	2	-0.0094	4	1.1	8	5300	1580	i
CCOc1ccc(-n2c(CC)nc3ccccc3c2=O)cc1	0.073	-11	0.015	38	0.2	x	x	x	x
COc1ccc(C2NCc3ccc4c(c3-n3cccc32)OCO4)cc1O (centres undefined)	0.91	21	-2.3	50*	-2.2*	-163	x	x	x	M1 antag conf=108*;mGluR4 antag=232
CCC(=O)c1c(O)n(C2CCCCCC2)c(=O)[nH]c1=O	1	-9	-0.089	9	1	x	x	x	x
CCOC(=O)c1c(C)n(CCN2CCN(C)CC2)c2ccc(OC)cc12	x	4	0.058	-2	-0.3	x	x	x	x
Cc1nc2ccccc2c(=O)n1-c1ccccn1	-0.33	9	0.34	12	-0.12	x	x	x	x
CCOC(=O)c1cc2c(cn1)[nH]c1ccccc12	16*	36	0.002	38	0.16	x	15472*	1484	+
CCC(C)N1C(=O)NC(=O)C2(Cc3cc(C)ccc3N(C)C2)C1=O (centres undefined)	-0.12	-8	-0.62	-3	0.0098	x	x	x	x
Cc1nc2ccccc2c(=O)n1-n1cnnc1	-1.3	-20	-0.7	-3	-2.7*	31	x	x	x	M1 antag conf=726;mGluR4 antag=236
SMILES	D1 allo mod	SF1 activator	M1 ag	RORA act	M1 antagonist	Htt clearance	D1 mod confirm	D1 no dopamine	Isoprot counter	others
O=P(O)(O)C#Cc1ccccc1	x	12	0.021	8	-0.094	x	x	x	x
O=C1NC(=O)C(Cc2cccs2)C(=O)N1	-0.16	-13	2.2	1	-0.45	11	x	x	x
COc1ccc(Br)cc1CN1CCN(CCO)CC1	-1	1	0.062	3	-0.024	38	x	x	x
CCCCOc1ccc(CC2C(=O)N(C)C(=O)N(C)C2=O)cc1	0.15	19	-2.1	-17	0.24	4	x	x	x
CCOP(=O)(C#CC(C)(C)C)C1(O)CCCCC1 (centres undefined)	0.3	2	-0.037	5	-0.054	x	x	x	x
COc1ccccc1CC1/C(=N/O)C2CCN1CC2 (centres undefined)	-2.4	-26	0.0037	-3	-2.6*	25	x	x	x	M1 antag conf=540;mGluR4 antag=245
Nc1ccccc1C(=O)c1ccccc1	0.0056	0	0.13	5	0.16	x	x	x	x
CCN1CCN(C(=O)COc2ccc3c(c2)C(=O)CC2(CCN(C(C)=O)CC2)O3)CC1	x	x	x	x	x	31	x	x	x
CC(=NCc1cccnc1)c1c(O)n(C2CCCCC2)c(=O)[nH]c1=O	6*	0	-0.084	13	0.34	16	9208*	1480	+
CCc1nc(N2CCNCC2)c(C#N)c2c1CSC(C)(C)C2	x	4	-0.98	-14	-5.2*	x	x	x	x	M1 antag conf=264*;mGluR4 antag=211
CC(=NCc1ccco1)c1c(O)n(Cc2ccccc2)c(=O)[nH]c1=O	4.5*	19	-0.17	27	1.1	x	10196*	1640	+
COCCOC(=O)c1c(N)n(Cc2ccc(OC)cc2)c2nc3ccccc3nc12	6.3*	18	-0.1	24	-1.5	x	12708*	1440	+
CCn1c(O)c(C=NCCc2c[nH]c3ccccc23)c(=O)[nH]c1=O	0.041	-12	-0.39	-23	-0.83	-22	x	x	x
CCOC(=O)c1c(C)n(Cc2ccco2)c2ccc(OC)cc12	3.9*	-13	0.81	-31	-0.2	1	5008	1440	i
CCC(=NCc1cccnc1)c1c(O)n(C2CCCCC2)c(=O)[nH]c1=O	15*	-8	-1.4	-15	-0.17	8	9572*	1408	+
